Assay outcomes as filed in PubChem BioAssay.
Shown are actives, neighbours in structure and some others; about 1.3% of the full set was active somewhere.
DDE Tn6 FP inh: inhibitors of Tn6 peptide binding to fibrin DD(E), primary screen, biochemical, fluorescence polarization, human fibrin, Tn6 probe | actives 0.21% (n = 370,000) | Fibrin DD(E) TRITC-Tn6 fluorescence polarization displacement | Fibrinogen beta chain (Homo sapiens), P02675 | inhibition, % at 8.3 µM;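 active = inhibition above a per-campaign cutoff: mean of compounds within control limits plus 3 SD, cut at about 15% in these data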;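 also: 0% = median of all compound wells on the plate and 100% = blocking peptide control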
Target sequence (P02675 whole entry, looked up): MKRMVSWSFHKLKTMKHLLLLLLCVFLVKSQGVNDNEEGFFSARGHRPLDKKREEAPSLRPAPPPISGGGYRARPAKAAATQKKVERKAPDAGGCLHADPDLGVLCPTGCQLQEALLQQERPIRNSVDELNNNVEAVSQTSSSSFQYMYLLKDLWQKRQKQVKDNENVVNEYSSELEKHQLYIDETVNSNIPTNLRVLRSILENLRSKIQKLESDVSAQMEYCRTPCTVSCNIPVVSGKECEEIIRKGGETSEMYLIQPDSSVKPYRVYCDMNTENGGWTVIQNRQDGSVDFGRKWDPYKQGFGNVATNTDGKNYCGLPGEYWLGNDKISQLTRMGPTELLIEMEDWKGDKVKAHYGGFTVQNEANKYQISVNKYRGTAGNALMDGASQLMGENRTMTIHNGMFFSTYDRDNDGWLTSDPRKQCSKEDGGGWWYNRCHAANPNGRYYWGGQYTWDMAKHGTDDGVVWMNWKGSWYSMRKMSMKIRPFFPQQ
CRFR2-BP ag: agonists of CRF-BP/CRF-R2 complex, primary screen, cell-based, HEK293, calcium dye fluorescence, uHTS; calcium dye fluorescence (FLIPR); percent of saturating CRF peptide response; activation, % at 13.2 µM; CRF-binding protein / CRF receptor 2 complex (human); actives 0.46% (n = 350,000);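 active = activation of at least 50%, plus an integration ratio under a set limit after plate pattern correction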;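 also: plate controls were neutral control wells without compound for no effect and CRF at EC100 for full effect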
CRFBP-R2 block: antagonists of CRF-BP/CRF-R2 complex, primary screen, cell-based, HEK293, calcium dye fluorescence, uHTS; CRF-induced calcium fluorescence; inhibition, % at 11.8 µM; actives 0.59% (n = 350,000); AID 588475, 2011;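 active = inhibition of the ligand-induced calcium signal above about 50% at the single tested concentration, limit read from the data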
Tn7 DDE FP: inhibitors of Tn7 peptide binding to fibrin DD(E), primary screen, biochemical, fluorescence polarization, human fibrin, Tn7 probe. inhibition, % at 8.3 µM. Fibrinogen beta chain (Homo sapiens), P02675. FP displacement of FITC-Tn7 peptide from fibrin DD(E); 0% = median of compound wells per plate. actives 0.13% (n = 370,000);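 active = inhibition above the mean of compounds falling within the control limits plus 3 SD of them, cut at about 14% in these data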;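 also: 0% = plate median of compound wells and 100% = 10 µM Aha-Tn7 peptide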
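Measure: % inhibition scaled between sample-field median and high-control FP; Test system: human fibrin DD(E); Quantity: 2 µM final DD(E) protein; Doses: one dose, 8.3 µM nominal; Schedule: compound with protein 10 min, then 3 h after probe, room temperature; Detection: fluorescence polarization; Medium: Tris buffer with calcium and detergent, pH 7.8.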
Tn6 DDE ctr: counter-screen hit for Tn6 peptide-fibrin DD(E) binding disruption. shares compounds with DDE Tn6 FP inh. TRITC-Tn6 fluorescence polarization displacement; 0% = median of compound wells, not DMSO. inhibition, % at 8.3 µM. actives 2% (n = 680). AID 720621;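 active = inhibition above the mean of test compounds lying between the control limits plus 3 SD of those, cut at about 14% in these data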;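 also: 0% = median of compound wells and 100% = wells with Aha-Tn7 blocking peptide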
DDE Tn6 confirm: inhibitors of Tn6 peptide binding to fibrin DD(E), confirmation, biochemical, fluorescence polarization, human fibrin, Tn6 probe | FP displacement of TRITC-Tn6 peptide from DD(E); 0% = per-plate median of test wells | shares compounds with DDE Tn6 FP inh | actives 10% (n = 680) | inhibition, % at 8.3 µM;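 active = inhibition above the mean of compounds lying within the control limits plus 3 SD, cut at about 16% in these data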;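 also: 100% = high control wells holding a competing inhibitor peptide at 10 µM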
Starred values were filed as active, the others as inactive; x = no result given.

SMILES | DDE Tn6 FP inh | CRFR2-BP ag | CRFBP-R2 block | Tn7 DDE FP | Tn6 DDE ctr | DDE Tn6 confirm
CCOC(=O)NC(=O)CSc1nc(C)cc(C(F)(F)F)c1C#N | 15.4* | -2.3 | 1.9 | 8.7 | 4.8 | 0.5
CCOc1nc(-c2ccc(Cl)cc2Cl)ccc1C#N | -3.9 | 5.2 | -17.6 | 7.0 | x | x
O=C(COC(=O)[C@H](Cc1ccccc1)NC(=O)c1ccco1)Nc1ccccc1 | -1.5 | 10.8 | 4.6 | -2.3 | x | x
COc1ccc(S(=O)(=O)Nc2ccccc2C(=O)Nc2nc(-c3ccc(F)cc3)cs2)cc1OC | -6.4 | 47.7 | 46.7 | 1.6 | x | x
c1ccc(-c2ccc(C3CCCN3)cc2)cc1 (stereo not given) | 16.0* | 5.3 | -7.6 | 2.9 | 0.2 | -2.0
C/C=C/C(=O)N1CC2(CC(c3cccc(NC(=O)/C(C)=C/C)c3)=NO2)C[C@H]1C(N)=O (stereo not given in full) | 16.9* | 3.4 | -15.1 | 10.2 | -0.7 | 2.5
Cn1ccnc1C(O)c1ccccc1 (stereo not given) | 0.2 | 1.8 | -21.0 | -1.1 | x | x
S=C(Nc1cccc(Cl)c1)OC1CCC12CCC(c1ccccc1)CC2 (stereo not given) | -4.2 | x | x | -2.8 | x | x
Nc1ccc(C(=O)Nc2cccc3ncccc23)cc1 | -1.1 | 0.0 | 9.7 | -2.1 | x | x
Cc1ccccc1CN1CCCCC(NC(=O)c2ccc3ccccc3c2)C1=O (stereo not given) | -8.0 | x | x | 7.8 | x | x
CCCC(=Nc1ccc(N)cc1)C1=C(O)C(C(=O)OC)C(C)(C)CC1=O (stereo not given) | 126.1* | 2.8 | -2.3 | 3.9 | 5.0 | 17.0*
COc1ccc(C2=Nn3c(nnc3-c3ccncc3)SC2)cc1OC | 19.2* | 1.8 | -21.3 | -4.3 | -1.8 | -5.6
COc1cccc2cc(-c3n[nH]c(=S)n3C)oc12 | 18.1* | -2.8 | 18.6 | 3.0 | -0.4 | -18.4
COc1ccc(CC(=O)N2CCN=C2SC)cc1 | -7.3 | -1.7 | 24.2 | 5.3 | x | x
O=C(CCOc1ccccc1)Nc1ccccc1 | 1.9 | -1.3 | 25.2 | 4.5 | x | x
Cn1cccc1C(=O)NC(=O)COC(=O)CCNS(=O)(=O)c1ccc(Cl)cc1 | 15.9* | -2.9 | -0.7 | 3.1 | 3.5 | -5.2
COC(=O)[C@]12C[C@H](CC(=O)N3CCC(c4ccccc4)CC3)C(=O)N(CCC3=CCCCC3)C1=C[C@H](C(C)C)O[C@@H]2C1CC1 | 1.7 | x | x | -2.0 | x | x
Cc1cc2cc(CNC(=O)c3ccc(S(=O)(=O)N4CCCC4)cc3)ccc2n1C | 60.2* | 5.0 | -9.8 | -4.0 | -4.6 | 4.9
CCCCc1c(-c2ccccc2OC)ncn1C(C)c1ccccc1 (stereo not given) | -0.3 | x | x | -1.6 | x | x
Cc1ccc2c(C)c(C(=O)Nc3ccc(S(N)(=O)=O)cc3)oc2c1C | 26.2* | 2.4 | 20.5 | 5.4 | 4.0 | -94.3
CCc1nc2ccc(C(=O)NCCOc3ccc(OC)cc3)cn2c1N(CCN(C)C)CC1CC1 | -10.2 | x | x | -8.9 | x | x
CCOc1ccc(Nc2ccc(N)c(S(=O)(=O)O)c2)cc1 | 22.2* | 3.0 | 7.6 | 10.2 | -6.5 | -10.6
COc1ccc(C(=O)N/C=C/n2cnc3cc(C(F)(F)F)ccc32)cc1 | 15.5* | -1.4 | -16.5 | 10.8 | 3.4 | -0.1
COC(=O)C1CN(Cc2cn(Cc3ccccc3)nn2)CCS(=O)(=O)N1Cc1ccc(C)cc1 (stereo not given) | 6.2 | x | x | -0.9 | x | x
O=C(Cc1cccc2ccccc12)NC(NC(=S)Nc1ccccc1Cl)C(Cl)(Cl)Cl (stereo not given) | 24.5* | 0.0 | 3.9 | 2.4 | 0.5 | -1.6
SMILES | DDE Tn6 FP inh | CRFR2-BP ag | CRFBP-R2 block | Tn7 DDE FP | Tn6 DDE ctr | DDE Tn6 confirm
COc1ccccc1CCC(=O)Nc1nccs1 | 2.6 | 1.1 | -0.5 | 0.9 | x | x
CC1(c2ccc(OC(F)F)cc2)NC(=O)N(CC(=O)Nc2ccc(F)cc2)C1=O (stereo not given) | -4.3 | 35.7 | -45.0 | 5.0 | x | x
CC1(OC(=O)c2ccco2)C(=O)C=C2C=C(C3CC3)OC=C2C1=O (stereo not given) | 27.7* | 12.4 | 1.9 | -1.9 | 5.0 | 18.0*
Cc1ccc(S(=O)(=O)N2CCN(C(=O)COC(=O)C3CCC3)CC2)cc1 | 17.8* | -0.7 | -5.3 | 2.9 | 10.8 | 4.1
O=C(COC(=O)/C=C/c1ccco1)Nc1ncc(C(F)(F)F)cc1Cl | 15.9* | -1.0 | -0.9 | 0.7 | -7.5 | -7.0
COC(=O)[C@]12C[C@H](CC(=O)NCCc3ccccc3OC)C(=O)N(CCc3ccc(OC)c(OC)c3)C1=C[C@H](C(C)(C)C)O[C@@H]2C | -2.8 | x | x | 4.3 | x | x
COC(=O)N/N=C\c1cc2c(cc1Br)OCO2 | 17.0* | 2.2 | -21.5 | 1.1 | 3.6 | -7.8
C[C@@H]1CN([C@H](C)CO)C(=O)c2cc(NC(=O)Nc3ccc(C(F)(F)F)cc3)ccc2O[C@H]1CN(C)C(=O)Nc1ccc(F)cc1 | -6.5 | 6.3 | 8.1 | 2.1 | x | x
Cc1ccccc1CNC(=O)C1CCCN(c2ncccn2)C1 (stereo not given) | 2.5 | x | x | -3.5 | x | x
Cn1c(N)c(C(=O)COC(=O)CC2CC3CCC2C3)c(=O)n(C)c1=O (stereo not given) | 15.5* | 5.2 | -36.8 | 7.0 | 9.5 | 6.4
N#Cc1ccc(OCC(=O)N(C2CCCCC2)C2CCS(=O)(=O)C2)cc1 (stereo not given) | 15.6* | -1.6 | -7.3 | -0.9 | 9.6 | 5.6
COc1cc(OC)cc(-c2c(-c3ccc(F)cc3)c3cc(-c4ccc5c(c4)OCCO5)ccc3n2C)c1 | 53.2* | 1.2 | -3.8 | -0.7 | -8.4 | -6.4
CC(=O)NC(Cc1ccccc1)C(=O)N1CCN(C(=O)c2cccs2)CC1 (stereo not given) | 17.0* | -1.9 | -26.6 | 1.1 | -8.8 | -8.5
Nc1nc2ccc(Cl)cc2cc1C(=O)NCc1ccccc1Br | -1.0 | x | x | -6.0 | x | x
COc1ccc(CCNc2oc(COc3ccccc3)nc2C#N)cc1 | -5.7 | -2.3 | 49.9 | 7.7 | x | x
Cc1cccc(N2C(=O)CN(Cc3sccc3C)C2=S)c1 | 2.0 | -0.1 | -3.4 | -0.9 | x | x
O=C(O)c1ccccc1Sc1c([N+](=O)[O-])cc(C(F)(F)F)cc1[N+](=O)[O-] | 34.7* | -0.2 | 18.4 | 12.1 | -0.4 | -0.3
O=C(Cn1cc([N+](=O)[O-])cn1)N1CCc2ccccc2C1 | 15.5* | -1.3 | 7.5 | 5.5 | -6.6 | -10.1
COc1ccc([N+](=O)[O-])cc1Nc1ncnc2ccccc12 | 5.7 | -1.7 | 26.4 | -2.3 | x | x
CCOc1cc(CNCCCN2CCOCC2)ccc1OCC(=O)Nc1cccc2ccccc12 | 18.1* | 5.3 | -23.0 | 9.7 | -3.8 | -4.8
COc1ccccc1NS(=O)(=O)c1cccc(NC(=O)Nc2ccc(Cl)cc2)c1 | 170.1* | 0.1 | -9.9 | -3.1 | 10.5 | 23.2*
CCc1ccc(-c2cc(C)no2)cc1S(=O)(=O)Nc1cc(C)on1 | 0.0 | 0.4 | 12.8 | -5.7 | x | x
